Compound activity: PubChem BioAssay, several laboratories
BAP1 block: blocks human BAP1 ubiquitin-AMC hydrolysis; Q92560; calls only at 20 µM; recombinant BAP1, Ub-AMC hydrolysis fluorescence kinetic; stronger effect = lower value; 0.48% of 72,000 active;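 active means activity remaining at or below 50% of control, provided the compound also passes the data quality filters; inactive means the rest, including low values that fail the filters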;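 further: 100% = DMSO wells rate and 0% = substrate alone blank rate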
Hsp90 block: displaces geldanamycin probe from tumor Hsp90. 0.35% of 64,000 active. AID 429. P07900. NCI-N417 lysate Hsp90, Cy3B-geldanamycin FP displacement. inhibition, % at 30 µM;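 active means inhibition above 50%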;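 further: 0% = tracer plus lysate wells and 100% = tracer alone without lysate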
M1 agonist: activates the M1 muscarinic receptor. B-score at 10 µM. AID 626. CHO-M1 cells, Fluo-4 calcium fluorescence, agonist mode; stronger effect = higher value. 3% of 64,000 active;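 active means fluorescence rise, raw or as B-score row- and column-corrected plate score, outside the 99.7% band of its plate's samples, either direction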
Ecoli WT expand: E. coli BW25113 growth inhibition, expanded screen | 0.15% of 98,000 active | OD600 absorbance | growth inhibition, % at 100 µM;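 active means growth inhibition above about 50% at one test dose, limit read from the data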;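 further: growth measured after 20 h incubation at 37 °C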
M1 antag: blocks the rat M1 muscarinic receptor response to acetylcholine | CHO-M1 cells, Fluo-4 calcium, ACh EC80 antagonist mode; stronger effect = lower value | B-score at 10 µM | 3.4% of 64,000 active | AID 628;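 active means calcium fluorescence response, raw or row-and-column corrected B-score, differing from the plate sample mean either way at a set confidence level, mostly lower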
Target sequence (P08482 whole entry, looked up): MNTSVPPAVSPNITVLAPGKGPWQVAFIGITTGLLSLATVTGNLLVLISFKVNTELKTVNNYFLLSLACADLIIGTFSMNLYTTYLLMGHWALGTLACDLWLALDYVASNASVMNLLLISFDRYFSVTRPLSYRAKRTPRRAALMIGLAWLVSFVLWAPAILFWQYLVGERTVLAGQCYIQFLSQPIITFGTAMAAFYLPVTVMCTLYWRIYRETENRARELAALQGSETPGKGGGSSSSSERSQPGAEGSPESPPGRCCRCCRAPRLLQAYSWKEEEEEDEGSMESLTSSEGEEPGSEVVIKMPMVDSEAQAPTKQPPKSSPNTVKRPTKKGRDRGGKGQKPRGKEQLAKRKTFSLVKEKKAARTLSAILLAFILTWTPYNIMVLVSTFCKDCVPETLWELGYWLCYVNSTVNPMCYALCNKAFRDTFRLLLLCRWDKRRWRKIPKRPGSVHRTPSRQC
Ecoli tolC: blocks growth of E. coli BW25113 tolC mutant. growth inhibition, % at 10 µM (by protocol). 2.2% of 65,000 active. OD615;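 active means growth inhibition at or above a cutoff equal to the mean over every tested compound plus 3 SD, cut at about 60% in these data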;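 further: growth measured after 20 h incubation at 37 °C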
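Test system – E. coli BW25113 ΔtolC::kan, tolC deletion mutant strain · Detection – OD at 615 nm · Buffer or medium – LB with kanamycin 50 µg/mL · Times – 20 h compound exposure of bacteria at 37 °C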
M1 agonist conf: rat M1 muscarinic agonism, confirmation. shares compounds with M1 agonist. CHO-M1 cells, Fluo-4 calcium fluorescence, agonist mode; actives lie on both sides. fluorescence change (max-min) at 10 µM. 19% of 1,700 active. AID 1488;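 active means fluorescence change differs from the solvent-only DMSO control mean at a set confidence level in both duplicate runs; inconclusive means differs from solvent-only control mean in just one of two runs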;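 further: an EC20 dose of acetylcholine follows compound addition during the same imaging run; raw fluorescence intensity difference in instrument units with no normalization to controls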
M4 ag counter: activates rat M4 receptor in counter-screen for M1 agonists; AID 1741; shares compounds with M1 agonist; fluorescence change (max-min) at 10 µM; CHO M4/Gqi5 cells, Fluo-4 calcium fluorescence, agonist mode; actives lie on both sides; 9% of 1,700 active;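 active means fluorescence change differing from the plate's solvent-only control wells at 99.7% confidence in both duplicates, whether higher or lower; inconclusive means differs from solvent controls in only one of two duplicates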
M1 antag confirm: confirmation of rat M1 muscarinic receptor antagonists | shares compounds with M1 antag | CHO-M1 cells, Fluo-4 calcium, ACh EC80 antagonism; stronger effect = lower value | calcium response (max-min fluorescence) at 10 µM | 43% of 1,700 active | AID 677;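 active means calcium response below the same-plate mean of wells given acetylcholine alone at its 80%-effect dose, minus 3 SD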;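 further: raw fluorescence intensity difference in arbitrary instrument units and not normalized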
mGluR4 antag: acts on human mGluR4 in M1 antagonist selectivity test. AID 678. shares compounds with M1 antag. 0.9% of 1,700 active. fluorescence response (max-min) at 10 µM. CHO-mGluR4 calcium flux, Fluo-4 fluorescence, glutamate EC80; stronger effect = lower value;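 active means fluorescence response below the plate's average for near-maximal glutamate wells, less 3 SD of those wells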;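 further: raw unnormalized fluorescence span taken in the window right after glutamate addition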
* hit, by the source's call; i = inactive; ? = inconclusive; · = not tested or not shown. Most compounds without a hit are left out; they make up all but 5.1% or so of the library.

SMILES	BAP1 block	Hsp90 block	M1 agonist	Ecoli WT expand	M1 antag	Ecoli tolC	M1 agonist conf	M4 ag counter	M1 antag confirm	mGluR4 antag
Cc1ccc(CC2C(=O)N(c3ncccn3)C(=O)C2C)cc1 (stereo not given)	i	-4	-3.7*	4	-7*	-10	-27	-34	610	254
CC(=O)NC(=O)c1cc2ccccc2oc1=Nc1cccc(F)c1	i	·	·	·	·	·	·	·	·	·
CC1CCCN(CC(=O)Nc2ccc(S(=O)(=O)N3CCCCCC3)cc2)C1 (stereo not given)	i	-3	1.1	4	-2.1*	5	·	·	375*	255
CCc1cc2cccc(C)c2nc1SCC(=O)N1CCN(C(=O)c2ccco2)CC1	i	-1	2.5*	0	-0.11	29	-2.2	-3.5	·	·
O=C(COc1ccccc1)Nc1nnc(-c2ccccc2)o1	i	-2	-0.028	24	-0.019	21	·	·	·	·
N=c1n(CCN2CCCC2)c2ccccc2n1CC(O)c1ccco1 (stereo not given)	i	4	0.35	-2	-0.71	-11	·	·	·	·
CCN(CC)S(=O)(=O)c1ccc(S(=O)(=O)Nc2ccc(C(=O)N3CCCC3)cc2)cc1	i	-2	2.2*	-7	0.88	3	-9.5	-30	·	·
O=C(O)c1cc(-c2ccco2)nc2ccc(Br)cc12	i	-8	-2.5*	-1	-17*	9	-2.5	5.1	659	231
C=CCOC(=O)C(C#N)c1nc2ccccc2nc1N1CCC(C(=O)OCC)CC1 (stereo not given)	i	-6	5.1*	-4	0.19	2	-2.8	?	·	·
O=C1c2ccccc2C(=O)N1C1C(=O)N(c2ccc(Cl)cc2)C1c1ccc(F)cc1 (stereo not given)	i	·	·	·	·	·	·	·	·	·
CN1CCN(C2=C(Cl)C(=O)N(Cc3ccccc3)C2=O)CC1	i	1	-0.3	1	-5.6*	3	·	·	226*	214
C[C@H](NC(=O)OC(C)(C)C)c1nnc(SCC(=O)c2ccc(Cl)cc2)o1	i	-1	5.5*	6	-2.3	25	7.4	-11	·	·
Cc1ccc(C(=O)NCCn2cc(SCC(=O)Nc3nnc(C)s3)c3ccccc32)cc1	i	-9	2.9*	-7	-0.094	13	?	-58	·	·
C=CCOC(=O)C1=C(C)NC2=C(C(=O)CCC2)C1c1cccc(O)c1 (stereo not given)	i	·	·	·	·	·	·	·	·	·
CCN(CC)CCOC(=O)C1(c2ccc(OC)c(OC)c2)CCCC1	i	0	0.54	2	-11*	7	·	·	165*	195
Cc1cc(N2CCCN(C)CC2)nc2cc(Cl)ccc12	i	0	-1.3	27	-3.7*	0	·	·	378*	259
CCn1c(=NC(=O)CN2C(=O)CCC2=O)sc2c(OC)ccc(OC)c21	i	0	-0.28	1	0.061	1	·	·	·	·
CCOC(=O)c1ccc(NC(=O)COc2c(C)cc(C)cc2C)cc1	i	·	·	·	·	·	·	·	·	·
CCCC(O)(CCN1CCOCC1)c1ccc(Br)cc1 (stereo not given)	i	5	-0.35	-1	-3.6*	6	·	·	283*	243
Cc1cccc(Cn2c(Sc3nc(C)cs3)nc3c2c(=O)[nH]c(=O)n3C)c1	i	-5	-0.64	-3	-7.1*	-6	·	·	524*	276
CCOC(=O)c1cnc(SC2CC(=O)N(c3ccccc3)C2=O)nc1N (stereo not given)	·	·	·	1	·	·	·	·	·	·
Cc1ccc(-c2nnn(CC(=O)N3CCN(c4nc5ccccc5s4)CC3)n2)cc1	i	-4	0.93	-11	0.69	-2	·	·	·	·
CCCCCOC(=O)C1=C(C)NC(=S)NC1c1ccccc1 (stereo not given)	i	·	·	·	·	·	·	·	·	·
O=C(Nc1ccccc1)c1cccnc1N1CCOCC1	i	1	0.53	1	-3.3*	-30	·	·	709	258
O=C(OCCCN1CCCC1)C1(c2ccccc2)CCCC1	i	-4	0.039	-4	-18*	4	·	·	27*	261
SMILES	BAP1 block	Hsp90 block	M1 agonist	Ecoli WT expand	M1 antag	Ecoli tolC	M1 agonist conf	M4 ag counter	M1 antag confirm	mGluR4 antag
CCCNC(=O)Cn1cnc2sc(C(=O)N3CCN(c4ccc(F)cc4)CC3)c(C)c2c1=O	·	·	·	-4	·	·	·	·	·	·
COc1cccc(C2C=C(c3cccs3)Nc3ncnn32)c1OC (stereo not given)	i	1	8.1*	4	-0.14	-14	42	39	·	·
Cn1cccc1Cc1nnc(SCC(=O)Nc2ccc(F)cc2)n1-c1ccc(F)cc1	i	-2	-0.037	-1	-0.079	16	·	·	·	·
COc1ccccc1N1CCN(C(=O)c2ccc(NC(C)=O)cc2)CC1	i	-1	0.22	2	-0.11	-12	·	·	·	·
O=C(CCNc1ccc(F)c(Cl)c1)c1ccco1	i	0	0.82	19	-0.02	8	·	·	·	·
CCCN1CCN(CCCNC(=O)c2cc3c(=O)n(C)c4ccccc4c3n2C)CC1	i	-1	-3.1*	1	-4.3*	11	?	-36	497	215
c1cncc(C(c2nnnn2C2CCCC2)N2CCCC2)c1 (stereo not given)	i	-1	0.12	6	-2*	-11	·	·	662	207
O=C(Cn1cnc2ccccc21)OCC(=O)N1CCc2ccccc2C1	i	2	-1.2	3	-1.7*	-22	·	·	598	221
CC1=C(C(=O)OC2CCCC2)C2(O)C(=O)c3ccccc3C2(O)N1 (stereo not given)	i	·	·	·	·	·	·	·	·	·
Cc1cc(C)c2cc(C#N)c(SCC(=O)NCC3CCCO3)nc2c1 (stereo not given)	i	-2	2.6*	-5	-0.44	-1	?	?	·	·
CCc1c(C)nc2ncnn2c1N1CCCC(C(=O)NCc2ccco2)C1 (stereo not given)	i	-3	2.8*	4	-4.5*	-2	?	-42	·	·
CCOC(=O)c1cnc(-n2nc(C)cc2C)nc1NCc1ccccc1	i	7	1.2	3	-4.3*	100*	·	·	405*	196
O=C(Nc1ccccc1Cl)c1cc(S(=O)(=O)N2CCCC(C(=O)O)C2)ccc1F (stereo not given)	i	-7	-0.087	7	-3.5*	6	·	·	529*	248
COc1ccc(CNC(=O)C2CCCN(c3nc4ccccc4o3)C2)c(OC)c1 (stereo not given)	i	-1	-0.079	-10	0.099	4	·	·	·	·
Cc1cc(S(=O)(=O)N2CCN(Cc3ccc4c(c3)OCO4)CC2)cc(C)c1N1CCCC1=O	i	0	3.3*	1	0.85	5	-18	-40	·	·
N=c1c2c3c(sc2nc2n1CCCCC2)CCCCC3	i	·	-3.3*	5	-19*	6	-24*	-37	15*	281
COc1ccc(-c2ccc(SCC(=O)NCc3ccco3)nn2)cc1	i	2	0.039	4	-13*	-10	·	·	584	211
COc1ccc2oc(=O)c(-c3nc4sc5c(c4c(=O)[nH]3)CCCC5)cc2c1	i	·	·	·	·	·	·	·	·	·
CCN1C(=C2C(=O)c3ccccc3C2=O)C=Cc2ccccc21	i	-17	0.052	2	0.14	0	·	·	·	·
